Tests used:
Assay type in all cases: functional
[1] = tested on: Enterococcus faecalis; experiment: Antibacterial activity was evaluated against Enterococcus faecalis
Outline: (§1)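 MIC against aerobic bacteria, measured at Bayer AG, by standard agar dilution or broth microdilution per NCCLS M7-A5 guidelines. MIC taken as lowest concentration visibly inhibiting growth after in vitro incubation, read when untreated culture growth becomes visible; expressed as log 1/C.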

[2] = tested on: Escherichia coli; experiment: Antibacterial activity was evaluated against Escherichia coli; outline: as §1
[3] = tested on: Pseudomonas aeruginosa; experiment: Antibacterial activity was evaluated against Pseudomonas aeruginosa; outline: as §1
[4] = tested on: Staphylococcus aureus; experiment: Antibacterial activity was evaluated against Staphylococcus aureus; outline: as §1
[5] = tested on: Enterococcus faecalis; experiment: Antibacterial activity evaluated against Enterococcus faecalis; outline: as §1

SMILES	Log 1/C [1]	Log 1/C [2]	Log 1/C [3]	Log 1/C [4]	Log 1/C [5]
C[C@@]12CN(c3c(F)cc4c(=O)c(C(=O)O)cn(C5C[C@@H]5F)c4c3F)C[C@@H]1CCCN2 (some centres not stated)	6.86	7.46	6.25	7.16	
C[C@H]1COc2c(N3CCN(C)CC3)c(F)cc3c(=O)c(C(=O)O)cn1c23.C[C@H]1COc2c(N3CCN(C)CC3)c(F)cc3c(=O)c(C(=O)O)cn1c23.O [LEVOFLOXACIN]		7.41	6.2	6.5	6.2
CCn1cc(C(=O)O)c(=O)c2cc(F)c(N3CCNC(C)C3)c(F)c21 (configuration not stated) [LOMEFLOXACIN]		7.07	5.85	5.85	5.24
COc1c(N2C[C@@H]3CCCN[C@@H]3C2)c(F)cc2c(=O)c(C(=O)O)cn(C3CC3)c12 [MOXIFLOXACIN]	6.55	7.46	5.64	7.16	
CCn1cc(C(=O)O)c(=O)c2cc(F)c(N3CCNCC3)cc21 [NORFLOXACIN]		6.76	5.85	5.55	5.55
CCn1cc(C(=O)O)c(=O)c2cc(F)c(N3CCN(C)CC3)cc21 [PEFLOXACIN]		7.05	5.82	6.12	5.52
N[C@@H]1CN(c2c(F)cc3c(=O)c(C(=O)O)cn([C@@H]4C[C@@H]4F)c3c2Cl)CC12CC2 [SITAFLOXACIN ANHYDROUS]		8.04	6.84	7.74	7.45
C[C@@H]1CN(c2c(F)c(N)c3c(=O)c(C(=O)O)cn(C4CC4)c3c2F)C[C@H](C)N1 [SPARFLOXACIN]		7.42	5.59	6.8	6.2

Source: ChEMBL document CHEMBL1148326, “Chemometric studies on the bactericidal activity of quinolones via an extended VolSurf approach” (2004)
